# From PubChem BioAssay
# FN deposition inh = fibronectin deposition inhibition; AH1F fibroblasts, Alexa488-fibronectin deposition fluorescence, overnight; inhibition, % at 12.6 µM; 350,000 tested, 0.086% active;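 active = mean inhibition across replicates of 30% or more, regardless of how many single replicates reach that level; inconclusive = mean under 30% yet at least half of replicates reach 30%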;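 also: positive control wells lacked labelled fibronectin entirely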
#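 Assay system: AH1F fibroblasts / Quantity: 10000 cells per well / Medium: DMEM plus 2% serum, read in PBS / Reagent: labelled fibronectin 24 nM / Dosing: single dose, pinned / Times: 1 h cell attachment, overnight exposure to compound and label / Signal: fluorescence, ex 485 nm, em 525 nm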
# PGC1a acetyl inh = lowers PGC1a acetylation signal in U2OS cells; AlphaScreen anti-acetyl-lysine; with virally co-expressed GCN5 acetyltransferase; inhibition, % at 15.6 µM; 350,000 tested, 0.17% active; AID 651687;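 active = every replicate shows inhibition of at least 40%; inconclusive = mean inhibition at least 40% but some replicate below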;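 also: 0% = neutral control wells and 100% = positive control wells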
# HIV Env fusion = HIV envelope-mediated fusion inhibition | HeLa-JRFL Env/CEM21 cell fusion, luciferase | AID 651610 | 360,000 tested, 1.1% active | inhibition, % at 12.3 µM;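 active = mean replicate inhibition score of at least 50 and every replicate individually at or above 50; inconclusive = only one of the two criteria met; inactive = mean below 50 and not all replicates reaching 50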;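 also: 0% = plate neutral controls and 100% = maraviroc near 300 nM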
# DENV2 CPE rescue = DENV2-induced cell death inhibition; DENV2-infected cells, cytopathic effect rescue, plate reader; CPE inhibition, % at 9.99 µM; 350,000 tested, 1.7% active; AID 651640; in the data active = CPE inhibition above about 20%, passing the limit was not always enough; inconclusive = no clear call, values can overlap the other calls; tested in BHK-21 cells;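 also: 0% = median of neutral control wells and 100% = median of positive control wells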
# PglD inh = blocks C. jejuni PglD acetyltransferase activity; inhibition, % at 12.5 µM; 360,000 tested, 0.098% active; AID 602405; purified PglD enzyme, DTNB colorimetric CoA detection; in the data active = inhibition above about 16%, passing the limit was not always enough; inconclusive = no clear call, values can overlap the other calls
# rRNA inh HTS = inhibits bacterial ribosomal RNA function over humanized ribosomes | E. coli WT GFP vs humanized-ribosome RFP mutants, fluorescence, 24 h; active compounds read low; DMSO median 0, no signal -100 | 350,000 tested, 1.6% active | GFP signal change (wild-type ribosome), % (concentration not given with the values);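 active = significant combined selectivity score with lowered wild-type GFP, culture density cut under 30%, mutant RFP and density less affected; inactive = any of these conditions unmet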
# Numbers without * were called inactive; u = inconclusive; x = no result shown; [ ] = another dose, or the depositor's remark. In the library only some 3.5% were active in any assay of this set; here they are far more common.
SMILES,FN deposition inh,PGC1a acetyl inh,HIV Env fusion,DENV2 CPE rescue,PglD inh,rRNA inh HTS
Cn1ncnc2c(=O)n(C)c(=O)nc1-2,x,100*,x,x,-10,x
CC(=O)OCC12CC(OC(=O)CC(C)C)C(C)=CC1OC1C(O)C(OC(C)=O)C2(C)C12CO2 (stereo not drawn),9,74*,67*,-37,x,14
c1ccc(CCCN2CCN(CCOC(c3ccccc3)c3ccccc3)CC2)cc1,-2,-11,8,-5,-3,x
COC(=O)C1=C(C(=O)OC)C2OC1c1cc3ccccc3cc12,x,x,23,-3,x,-19*
COC(=O)[C@@H]1[C@@H](CO)[C@@H]2Cn3c(ccc(-c4ccccc4F)c3=O)[C@H]1N2Cc1ccccc1,x,x,x,-8,1,-2
CC(=O)OC1CC2(O)C3CCC4CC(O)CCC4(C)C3CCC2(C)C1C1=CC(=O)OC1 (stereo not drawn),13,65*,102*,-13,x,0
COc1ccc(OC(=O)N(C)C[C@H]2OCc3ccccc3-c3c(n(C)c4ccccc34)C(=O)N([C@H](C)CO)C[C@H]2C)cc1,-2,-173,x,7,x,-3
Cc1ccc(-c2cc(-c3ccc(C)cc3)[n+](-c3ccccc3)c(-c3ccc(C)cc3)c2)cc1,x,-16,x,x,-8,x
Cn1c(NN=O)nc2ccccc21,x,4,-9,-2,x,-23*
CN1[C@@H]2CN(S(C)(=O)=O)C[C@H]1C2c1ccccc1 (stereo partly drawn),-13,x,x,x,x,1
CCCNC(=O)N1[C@@H]2c3ccc(-c4cccc(C(=O)N(C)C)c4)c(=O)n3C[C@H]1[C@H](CO)[C@H]2C(=O)O,x,-1,x,-18,x,4
COC(=O)[C@@H]1[C@@H](C(=O)OC)C2(c3ccccc3-c3ccccc32)N(c2ccc(Cl)cc2)N1C#N,x,77*,x,x,-4,2
CCN1CCC(NCC2CCCCC2)CC1,-8,-7,-43,32*,5,16
COC(=O)C1=C(c2ccc(F)cc2OCc2ccccc2)C[C@@H]2CC[C@H]1N2C(=O)NCc1ccccc1,-7,x,12,68*,2,-10
CC(=O)N1C[C@@H]2C(c3ccccc3)[C@H](C1)N2CC1CC1 (stereo partly drawn),3,x,x,x,x,1
CCCNC(=O)[C@H]1[C@H](CO)[C@H]2Cn3c(cccc3=O)[C@H]2N1CC,x,x,x,0,x,0
CN1CCN(Cc2nc3ccccc3n2C)CC1,-3,x,-110,x,0,x
CC(C)(C)n1nnnc1C(C1CC1)N1CCC2(CC1)C(=O)NCN2c1ccccc1 (stereo not drawn),-15,-25,4,1,3,-16*
CCN1CCC(N(C)C2CCCCC2)CC1,-3,-3,1,-3,0,7
COC(=O)[C@@H]1[C@@H](CO)[C@@H]2Cn3c(ccc(/C=C/c4ccccc4)c3=O)[C@H]1N2C(=O)C1CCC1,x,x,x,-3,5,-2
COc1ccc(CN2CCCC(C(=O)c3cccc(Cl)c3)C2)cc1 (stereo not drawn),0,-5,-7,0,1,-13
O=S(=O)(NC1CCCC1)OCC(Cl)(Cl)Cl,0,-1,-20,27*,-4,10
COC(=O)[C@@H]1[C@@H](CO)[C@@H]2Cn3c(ccc(C4=CCCC4)c3=O)[C@H]1N2CC1CCCC1,x,x,x,-7,x,1
COC(=O)C1=C(N)Oc2cc(C)oc(=O)c2C12C(=O)Nc1ccccc12 (stereo not drawn),10,6,0,-2,x,-23*
O=C(O)[C@@H]1[C@@H](CO)[C@@H]2Cn3c(ccc(-c4ccc(F)cc4)c3=O)[C@H]1N2CC1CCCCC1,x,x,1[16.7 µM],-4,3,0
SMILES,FN deposition inh,PGC1a acetyl inh,HIV Env fusion,DENV2 CPE rescue,PglD inh,rRNA inh HTS
Cc1c(C(c2ccc(O)cc2)c2c(O)c3ccccc3oc2=O)c(=O)n(-c2ccccc2)n1C (stereo not drawn),2,x,-11,-4,x,-14*
O=C1CNC[C@@H]2[C@H](c3ccc(Br)cc3)[C@H](CO)N12,-2,0,x,10,x,-4
CCOC(=O)[C@]12Cc3c(cc(OC)c(OC)c3OC)[C@H]1N(Cc1ccccc1)C(=O)c1ccccc12,1,-12,64*,2,0,-14
CCOC(=O)[C@]12Cc3cc(OC)c(OC)cc3[C@H]1N(Cc1ccccc1)C(=O)c1ccccc12,-7,-3,41,u,1,11
CCC(=O)N1N=C(c2c(O)n(CCc3ccccc3)c(=O)[nH]c2=O)CC1c1ccc(OC)c(OC)c1 (stereo not drawn),6,8,1,8,1,-28*
CN1[C@@H]2CN(CC(F)(F)F)C[C@H]1C2c1ccc(Br)cc1 (stereo partly drawn),4,x,x,x,x,-4
O=C(NC[C@H]1CC[C@@H]2NC[C@@H]2O1)C1CCCC1,x,2,-22[16.7 µM],u,x,x
O=C(O)C(Br)Br,x,x,x,70*,x,3
COC(=O)[C@H]1[C@H](CO)[C@H]2Cn3c(ccc(C4=CCCCC4)c3=O)[C@@H]1N2Cc1ccccn1,x,x,x,1,-3,-2
Oc1ccc2c3c1OC1c4oc5ccccc5c4C[C@@]4(O)[C@@H](C2)N(CC2CC2)CC[C@]314 (stereo partly drawn),x,-11,x,u,-1,-20*
CN1OC[C@@H]2CN[C@H](c3ccc(Br)cc3)C[C@@H]21,7,1,-3,26*,x,17
O=C(c1cccc(Cl)c1)C1CCCN(Cc2cccc3cnccc23)C1 (stereo not drawn),-6,5,12,7,x,-52
CC(C)(Cl)[N+](=O)[O-],x,-18,x,130*,-1,3
O=C(Cc1cccnc1)N1CCCCN2[C@@H](CO)[C@H](c3ccc(/C=C/c4ccccc4)cc3)[C@@H]2C1,x,3,x,-3,1,-54
CC(C)(O)/C=C/C(=O)[C@](C)(O)C1[C@H](O)C[C@@]2(C)C3CC=C4C(C[C@H](O)[C@@H](O)C4(C)C)[C@]3(C)C(=O)C[C@]12C (stereo partly drawn),x,65*,x,x,-2,x
COC(=O)[C@@H]1[C@@H](CO)[C@@H]2Cn3c(cccc3=O)[C@H]1N2C(=O)C1CC1,x,x,-2[16.7 µM],7,-1,3
COC(=O)C1=C(c2c(C)noc2C)C[C@@H]2CC[C@H]1N2C(=O)NC1CCCCC1,-5,-23,20,48*,2,15
O=C1NCN(c2ccccc2)C12CCN(C(c1nnnn1C1CCCCC1)C1CC1)CC2 (stereo not drawn),-2,-27,-7,5,-5,21
CCOC(=O)[C@]12Cc3ccccc3[C@H]1N(CCC(=O)OC)C(=O)c1cc(OC)ccc12,x,x,31,30*,x,-24
CC(=O)OC1CC(OC2C(O)CC(OC3C(O)CC(OC4CCC5(C)C(CCC6C5CCC5(C)C(C7=CC(=O)OC7)C(O)CC65O)C4)OC3C)OC2C)OC(C)C1OC1OC(CO)C(O)C(O)C1O (stereo not drawn),9,u,85*,-2,x,20
CC1OC(OC2C=C3CCC4C(CCC5(C)C(c6ccc(=O)oc6)CCC45O)C3(C)CC2)C(O)C(OC2OC(CO)C(O)C(O)C2O)C1O (stereo not drawn),-7,32,63*,6,x,x
